Screening results from PubChem.
This is a sample that favours compounds with a hit; in the whole collection about 5.8% have one here.
Pf Dd2 growth: inhibitors of Plasmodium falciparum Dd2 growth | activity change, % at 10 µM | P. falciparum Dd2 growth, SYBR Green, 72 h; hits give low values | 94,000 tested, 2.3% active; in the data active = activity change below about -80%; inconclusive = no clear call, values can overlap the other calls
IDH1 R132H inh: inhibitors of human IDH1 R132H; 70,000 tested, 0.18% active; IDH1 R132H reductase, diaphorase/resazurin fluorescence, 60 min; AID 624101; inhibition, % at 10 µM; in the data active = inhibition above about 34%; inconclusive = no clear call, values can overlap the other calls; inactive = below about 11%
Target sequence (O75874 whole entry R132H): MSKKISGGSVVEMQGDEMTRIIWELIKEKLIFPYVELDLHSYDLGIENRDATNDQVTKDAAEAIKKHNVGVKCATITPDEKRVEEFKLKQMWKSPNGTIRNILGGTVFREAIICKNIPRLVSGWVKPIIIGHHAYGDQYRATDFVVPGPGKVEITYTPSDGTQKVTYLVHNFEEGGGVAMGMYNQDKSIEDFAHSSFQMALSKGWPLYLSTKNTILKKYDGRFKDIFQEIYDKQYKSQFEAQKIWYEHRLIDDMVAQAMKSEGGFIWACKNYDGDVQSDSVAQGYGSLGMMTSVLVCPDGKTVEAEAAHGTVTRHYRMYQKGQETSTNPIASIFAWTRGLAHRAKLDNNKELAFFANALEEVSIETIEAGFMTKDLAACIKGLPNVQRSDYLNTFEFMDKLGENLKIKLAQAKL
T cruzi growth-1: blocks T. cruzi growth in NIH3T3 culture. 77,000 tested, 5.9% active. inhibition, % at 8.34 µM. T. cruzi beta-gal in NIH3T3, GalScreen luminescence, 90 h. AID 624255;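 active = mean inhibition above about 93%, with at least 55% of replicates each passing it, limit read from the data, passing the limit was not always enough; inconclusive = only one of those two conditions holds; inactive = neither condition holds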
GASC1 inh: blocks human GASC-1 (KDM4C) demethylase activity; GST-KDM4C 2-372, H3K9me3 peptide, LANCE TR-FRET; AID 720574; 96,000 tested, 0.15% active; Q9H3R0; inhibition, % at 12.5 µM;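 active = mean replicate inhibition above about 25%, with at least 55% of replicates also reaching it, limit read from the data, passing the limit was not always enough; inconclusive = only one of those two conditions met; inactive = neither condition met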
Target sequence (Q9H3R0 2-372 limits assumed): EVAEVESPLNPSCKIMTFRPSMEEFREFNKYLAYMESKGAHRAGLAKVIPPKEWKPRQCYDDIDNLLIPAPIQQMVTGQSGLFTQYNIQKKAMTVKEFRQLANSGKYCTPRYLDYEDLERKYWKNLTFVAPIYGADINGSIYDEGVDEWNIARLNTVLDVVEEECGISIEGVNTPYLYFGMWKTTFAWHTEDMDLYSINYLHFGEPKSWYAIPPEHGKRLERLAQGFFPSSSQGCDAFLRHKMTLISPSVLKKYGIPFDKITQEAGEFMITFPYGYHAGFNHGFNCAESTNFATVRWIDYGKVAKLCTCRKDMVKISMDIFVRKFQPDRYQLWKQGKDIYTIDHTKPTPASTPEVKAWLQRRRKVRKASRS
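material = GST-tagged GASC-1 (JMJD2C) catalytic fragment, aa 2-372 | amount = enzyme final amount 10 nM | medium = HEPES buffer, pH 7.5, plus ascorbate | also added = H3K9me3 peptide substrate, Fe(II), 2-oxoglutarate | dosing = single dose | times = 30 min demethylation and 1 h detection at room temperature | detection = LANCE TR-FRET | read-out basis = Fall in 671/618 emission ratio as inhibition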
T cruzi growth-2: inhibitors of T. cruzi proliferation | shares compounds with T cruzi growth-1 | 5,600 tested, 72% active | inhibition, % at 8.35 µM | T. cruzi beta-gal in NIH3T3, GalScreen luminescence, 90 h;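 active = mean replicate inhibition above about 95% and at least 55% of replicates individually reaching it, limit read from the data; inconclusive = only one of the two criteria is met; inactive = neither criterion is met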
T cruzi growth-3: Trypanosoma cruzi proliferation inhibition; shares compounds with T cruzi growth-1; T. cruzi beta-gal in NIH3T3, GalScreen luminescence, 90 h; inhibition, % at 2.09 µM; 5,600 tested, 21% active; AID 651740;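 active = mean inhibition above about 95%, with at least 55% of replicates also reaching it, limit read from the data; inconclusive = meets just one of the two conditions; inactive = meets neither condition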
3T3 cytotox: NIH/3T3 (mouse) viability loss; AID 651742; NIH/3T3 viability, CellTiter-Glo ATP luminescence, 90 h; 5,600 tested, 14% active; cytotoxicity (signal decrease), % at 8.35 µM; shares compounds with T cruzi growth-1;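 active = mean signal decrease across replicates above about 35% based on untreated-well scatter, with enough replicates individually passing, limit read from the data; inconclusive = no rule stated though some were filed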
3T3 cytotox 2: cytotoxicity in mouse NIH/3T3 fibroblasts; shares compounds with T cruzi growth-1; 5,600 tested, 56% active; inhibition, % at 24.9 µM; NIH/3T3 viability, CellTiter-Glo ATP luminescence, 90 h;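 active = mean loss of cell viability signal at or above a set limit, and enough replicates individually reaching it; inconclusive = meets only the mean limit or only the replicate share; inactive = meets neither condition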
Of the large screens only hits and unclear results are named; the others gave an inactive call (follow-up assays come after a bar, where shown).

CC(C)C#Cc1ccc2c(c1)O[C@@H](CN(C)Cc1ccncc1)[C@@H](C)CN([C@H](C)CO)S2(=O)=O	T cruzi growth-1 107 | T cruzi growth-2 inactive | T cruzi growth-3 inactive | 3T3 cytotox inactive | 3T3 cytotox 2 inconclusive
C[C@@H]1CN([C@H](C)CO)C(=O)c2cc(N(C)C)ccc2O[C@H]1CN(C)S(=O)(=O)c1ccccc1	none
CN1c2ccc(-c3cccc(C#N)c3)cc2[C@H]2[C@H](CCN2C(=O)Cc2ccccn2)[C@H]1CO	T cruzi growth-1 102 (no result: IDH1 R132H inh) | T cruzi growth-2 107 | T cruzi growth-3 inactive | 3T3 cytotox inactive | 3T3 cytotox 2 inactive
Cc1noc(C)c1S(=O)(=O)Nc1ccc2c(c1)C(=O)N([C@@H](C)CO)C[C@@H](C)[C@H](CN(C)Cc1ccc(Cl)c(Cl)c1)OCCCC[C@@H](C)O2	T cruzi growth-1 inconclusive (no result: IDH1 R132H inh) | T cruzi growth-2 inactive | T cruzi growth-3 104 | 3T3 cytotox 57 | 3T3 cytotox 2 105
CCCC#Cc1ccc2c(c1)O[C@H](CN(C)C(=O)c1ccccc1F)[C@H](C)CN([C@@H](C)CO)S2(=O)=O	none
C[C@H](CO)N1C[C@H](C)[C@@H](CN(C)C(=O)Nc2ccc(C(F)(F)F)cc2)OCCCC[C@H](C)Oc2ccc(NC(=O)CCC(F)(F)F)cc2C1=O	T cruzi growth-1 101 (no result: IDH1 R132H inh) | T cruzi growth-2 108 | T cruzi growth-3 inactive | 3T3 cytotox inactive | 3T3 cytotox 2 inactive
C[C@H]1CN([C@@H](C)CO)C(=O)c2cccc(NC(=O)C3CCCCC3)c2O[C@@H]1CN(C)Cc1ccc(Oc2ccccc2)cc1	none (no result: IDH1 R132H inh)
C[C@@H]1CN([C@@H](C)CO)C(=O)c2c(c3ccccc3n2C)-c2ccccc2CO[C@@H]1CN(C)Cc1cccnc1	T cruzi growth-1 135 | T cruzi growth-2 99 | T cruzi growth-3 inactive | 3T3 cytotox inactive | 3T3 cytotox 2 69
CC(=O)N1CCCCN2[C@@H](CO)[C@@H](c3ccc(-c4ccc(C)cc4)cc3)[C@@H]2C1	T cruzi growth-1 106 (no result: IDH1 R132H inh) | T cruzi growth-2 inactive | T cruzi growth-3 inactive | 3T3 cytotox 36 | 3T3 cytotox 2 66
C[C@H]1CN([C@@H](C)CO)S(=O)(=O)c2ccc(-c3ccncc3)cc2O[C@@H]1CN(C)C(=O)c1cccc(F)c1	T cruzi growth-1 113.6 | T cruzi growth-2 inactive | T cruzi growth-3 inactive | 3T3 cytotox inactive | 3T3 cytotox 2 inconclusive
C[C@H]1CCCCO[C@H](CN(C)C(=O)NC2CCCCC2)[C@@H](C)CN([C@@H](C)CO)C(=O)c2cc(NS(=O)(=O)c3ccccc3)ccc2O1	T cruzi growth-1 103 (no result: IDH1 R132H inh) | T cruzi growth-2 inactive | T cruzi growth-3 inactive | 3T3 cytotox inactive | 3T3 cytotox 2 inactive
C[C@@H]1CN([C@H](C)CO)S(=O)(=O)c2ccc(-c3ccncc3)cc2O[C@H]1CN(C)C(=O)c1cccc(F)c1	T cruzi growth-1 112.8 | T cruzi growth-2 inactive | T cruzi growth-3 inactive | 3T3 cytotox inactive | 3T3 cytotox 2 47.2
O=C(CC1CC1)Nc1ccc2c(c1)[C@@H]1C[C@@H](CC(=O)N3CCCCC3)O[C@@H](CO)[C@@H]1O2	T cruzi growth-1 104 | T cruzi growth-2 inactive | T cruzi growth-3 inactive | 3T3 cytotox inactive | 3T3 cytotox 2 inactive
CO[C@H]1CN(C)C(=O)c2ccc(NS(C)(=O)=O)cc2OC[C@H](C)N(CCC(F)(F)F)C[C@@H]1C	none
Cc1ccccc1S(=O)(=O)N1CC[C@@H]2[C@H](CO)Nc3ccc(-c4ccc(C#N)cc4)cc3[C@@H]21	T cruzi growth-1 inconclusive (no result: IDH1 R132H inh) | T cruzi growth-2 97.6 | T cruzi growth-3 104.4 | 3T3 cytotox inconclusive | 3T3 cytotox 2 67.4
N#Cc1cccc(-c2ccc([C@H]3[C@H](CO)N4CCCCN(S(=O)(=O)c5ccccc5)C[C@@H]34)cc2)c1	none (no result: IDH1 R132H inh)
Cc1ccc(S(=O)(=O)N(C)C[C@@H]2Oc3ccc(NS(=O)(=O)c4cn(C)cn4)cc3C(=O)N([C@@H](C)CO)C[C@@H]2C)cc1	none
CC(C)CC#Cc1ccc2c(c1)O[C@@H](CN(C)C(=O)c1ccccc1)[C@H](C)CN([C@@H](C)CO)S2(=O)=O	T cruzi growth-1 116 | T cruzi growth-2 110 | T cruzi growth-3 inactive | 3T3 cytotox 39 | 3T3 cytotox 2 108
C[C@H](CO)N1C[C@H](C)[C@H](CN(C)C(=O)Nc2ccccc2)Oc2ncc(C#Cc3ccc(C(F)(F)F)cc3)cc2C1=O	T cruzi growth-1 117 (no result: GASC1 inh) | T cruzi growth-2 108 | T cruzi growth-3 inconclusive | 3T3 cytotox inactive | 3T3 cytotox 2 105
CN1c2ccc(-c3ccccc3F)cc2[C@@H]2[C@@H](CCN2C(=O)c2cccc(F)c2)[C@@H]1CO	none (no result: IDH1 R132H inh)
C[C@@H]1CCCCO[C@@H](CN(C)C(=O)CCC(F)(F)F)[C@H](C)CN([C@H](C)CO)C(=O)c2cc(NS(=O)(=O)c3cn(C)cn3)ccc2O1	none
C[C@H]1CN([C@@H](C)CO)C(=O)c2c(c3ccccc3n2C)-c2ccccc2CO[C@H]1CN(C)Cc1cccc(C(=O)O)c1	none (no result: IDH1 R132H inh)
Cc1noc(C)c1S(=O)(=O)Nc1ccc2c(c1)C(=O)N([C@H](C)CO)C[C@H](C)[C@H](CN(C)Cc1ccc(C(F)(F)F)cc1)OCCCC[C@H](C)O2	T cruzi growth-1 101 (no result: IDH1 R132H inh) | T cruzi growth-2 97 | T cruzi growth-3 105 | 3T3 cytotox inactive | 3T3 cytotox 2 105
CN(C)C(=O)[C@@H]1[C@@H](CO)[C@@H]2Cn3c(ccc(-c4cccc(F)c4)c3=O)[C@H]1N2Cc1ccccc1	T cruzi growth-1 102.8 (no result: Pf Dd2 growth, IDH1 R132H inh) | T cruzi growth-2 inactive | T cruzi growth-3 inactive | 3T3 cytotox inactive | 3T3 cytotox 2 inactive
C[C@H]1CN([C@@H](C)CO)C(=O)c2cccc(NC(=O)c3ccc(-c4nccs4)cc3)c2O[C@@H]1CN(C)C(=O)Nc1ccc2c(c1)OCO2	none
COc1ccc(CN(C)C[C@H]2Oc3ccc(NS(=O)(=O)c4ccc(C)cc4)cc3CC(=O)N([C@H](C)CO)C[C@H]2C)cc1	T cruzi growth-1 115 | T cruzi growth-2 108 | T cruzi growth-3 inactive | 3T3 cytotox inactive | 3T3 cytotox 2 inconclusive
O=C(C[C@H]1C=C[C@@H](NC(=O)NC2CCCC2)[C@H](CO)O1)NCc1ccc(F)cc1	none
O=C(Nc1ccccc1F)N1CCCCN2[C@@H](CO)[C@@H](c3ccc(-c4cccnc4)cc3)[C@@H]2C1	none (no result: IDH1 R132H inh)
